For one experiment, the target named is Casein kinase II (Homo sapiens, UniProt P19784+P67870+P68400). Nature of the experiment: Inhibition of CK2. Type of experiment: protein-complex assay.
Experiment [1] addresses AMP-activated protein kinase (AMPK) alpha-1/beta-1/gamma-1 (Homo sapiens) (UniProt P54619+Q9Y478+Q13131). Nature of the experiment: Inhibition of AMPK at 10 uM relative to control; values are per cent of control.
The target of experiment [2] is 3-phosphoinositide-dependent protein kinase 1 (Homo sapiens) (UniProt O15530). Nature of the experiment: Inhibition of PDK1 at 10 uM relative to control; values are per cent of control.
Sequence of 3-phosphoinositide-dependent protein kinase 1 (Homo sapiens) (O15530 whole entry): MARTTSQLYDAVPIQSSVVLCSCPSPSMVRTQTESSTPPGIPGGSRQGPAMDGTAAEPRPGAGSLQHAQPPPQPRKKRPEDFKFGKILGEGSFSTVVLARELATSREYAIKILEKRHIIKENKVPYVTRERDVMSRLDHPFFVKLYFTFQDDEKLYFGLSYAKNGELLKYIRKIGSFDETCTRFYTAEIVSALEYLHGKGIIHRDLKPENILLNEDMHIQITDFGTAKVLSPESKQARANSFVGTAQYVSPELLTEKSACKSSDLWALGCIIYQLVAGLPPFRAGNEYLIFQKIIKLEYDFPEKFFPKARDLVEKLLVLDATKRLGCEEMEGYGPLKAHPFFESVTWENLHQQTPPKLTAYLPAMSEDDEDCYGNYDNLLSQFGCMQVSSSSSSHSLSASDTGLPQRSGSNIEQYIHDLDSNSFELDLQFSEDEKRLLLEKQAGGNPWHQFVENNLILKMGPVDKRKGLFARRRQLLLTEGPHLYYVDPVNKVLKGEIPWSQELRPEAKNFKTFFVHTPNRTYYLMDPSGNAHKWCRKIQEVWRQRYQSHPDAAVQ
Experiment [3] has as its target Ribosomal protein S6 kinase alpha-1 (Homo sapiens, UniProt Q15418). Nature of the experiment: Residual activity of MAPKAPK1a at 10 uM relative to control.
Experiment [4] is filed under the species Homo sapiens. Nature of the experiment: Inhibition of phosphorylase kinase at 10 uM relative to control.
In experiment [5] the target is Glycogen synthase kinase-3 beta (Homo sapiens) (UniProt P49841). Nature of the experiment: Inhibition of GSKbeta at 10 uM relative to control; values are per cent of control.
Experiment [6] addresses Ribosomal protein S6 kinase alpha-5 (Homo sapiens) (UniProt O75582). Nature of the experiment: Residual activity of MSK1 at 10 uM relative to control.
Experiment [7] has as its target Serine/threonine-protein kinase Sgk1 (Homo sapiens) (UniProt O00141). Nature of the experiment: Inhibition of SGK at 10 uM relative to control; values are per cent of control.
Experiment [8] concerns the target Mitogen-activated protein kinase 13 (Homo sapiens) (UniProt O15264). Nature of the experiment: Residual activity of SAPK4/p38delta at 10 uM relative to control.
For experiment [9], the target named is Mitogen-activated protein kinase 11 (Homo sapiens) (UniProt Q15759). Nature of the experiment: Inhibition of SAPK2b/p38--beta-2 at 10 uM relative to control; values are per cent of control.
For experiment [10], the target named is Mitogen-activated protein kinase 1 (Homo sapiens) (UniProt P28482). Nature of the experiment: Inhibition of MAPK2/ERK2 at 10 uM relative to control; values are per cent of control.
In experiment [11] the target is Casein kinase I (Homo sapiens) (UniProt Q9HCP0+P78368+P48730+P49674+P48729). Nature of the experiment: Residual activity of CK1 at 10 uM relative to control.
The target in experiment [12] is Mitogen-activated protein kinase 8 (Homo sapiens) (UniProt P45983). Nature of the experiment: Inhibition of JNK/SAPK1c at 10 uM relative to control; values are per cent of control.
Sequence of Mitogen-activated protein kinase 8 (Homo sapiens) (P45983 whole entry): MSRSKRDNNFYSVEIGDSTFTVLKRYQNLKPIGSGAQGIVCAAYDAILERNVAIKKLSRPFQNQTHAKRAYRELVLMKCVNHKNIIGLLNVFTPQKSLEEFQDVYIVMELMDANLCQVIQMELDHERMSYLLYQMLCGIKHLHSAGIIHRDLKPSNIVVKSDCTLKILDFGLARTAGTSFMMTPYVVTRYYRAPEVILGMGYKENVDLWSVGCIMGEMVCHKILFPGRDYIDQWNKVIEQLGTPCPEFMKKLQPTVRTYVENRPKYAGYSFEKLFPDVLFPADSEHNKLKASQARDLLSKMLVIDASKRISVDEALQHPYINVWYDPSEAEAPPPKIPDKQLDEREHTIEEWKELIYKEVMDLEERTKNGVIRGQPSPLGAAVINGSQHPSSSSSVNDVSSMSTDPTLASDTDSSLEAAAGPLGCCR
The target of experiment [13] is Tyrosine-protein kinase SYK (Rattus norvegicus) (UniProt Q64725). Nature of the experiment: Residual activity of Syk at 10 uM relative to control.
In experiment [14] the target is MAP kinase-activated protein kinase 2 (Homo sapiens) (UniProt P49137). Nature of the experiment: Inhibition of MAPKAPK2 at 10 uM relative to control; values are per cent of control.
Experiment [15] concerns the target Mitogen-activated protein kinase 14 (Homo sapiens) (UniProt Q16539). Nature of the experiment: Inhibition of SAPK2a/p38 at 10 uM relative to control; values are per cent of control.
For experiment [16], the species on record is Homo sapiens. Nature of the experiment: Inhibition of PP2A at 10 uM relative to control; values are per cent of control.
The target in experiment [17] is RAC-alpha serine/threonine-protein kinase (Homo sapiens) (UniProt P31749). Nature of the experiment: Inhibition of PKBalpha at 10 uM relative to control; values are per cent of control.
The target in experiment [18] is Dual specificity mitogen-activated protein kinase kinase 1 (Homo sapiens, UniProt Q02750). Nature of the experiment: Inhibition of MKK1 at 10 uM relative to control; values are per cent of control.
Sequence of Dual specificity mitogen-activated protein kinase kinase 1 (Q02750 whole entry): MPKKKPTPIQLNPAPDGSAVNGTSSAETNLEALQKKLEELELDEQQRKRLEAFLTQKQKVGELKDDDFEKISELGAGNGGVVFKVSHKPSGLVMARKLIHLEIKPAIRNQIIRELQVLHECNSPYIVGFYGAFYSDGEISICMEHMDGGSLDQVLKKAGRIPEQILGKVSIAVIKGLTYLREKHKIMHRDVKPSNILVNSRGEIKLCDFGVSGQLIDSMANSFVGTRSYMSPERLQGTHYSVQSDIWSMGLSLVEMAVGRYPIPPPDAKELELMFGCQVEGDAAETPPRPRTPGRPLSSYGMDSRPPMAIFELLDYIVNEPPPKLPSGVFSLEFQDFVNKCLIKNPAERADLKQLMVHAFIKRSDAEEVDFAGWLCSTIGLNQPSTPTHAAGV
Experiment [19] deals with Dual specificity tyrosine-phosphorylation-regulated kinase 1A (Homo sapiens, UniProt Q13627). Nature of the experiment: Inhibition of DYRK1A at 10 uM relative to control; values are per cent of control.
In experiment [20] the target is Mitogen-activated protein kinase 12 (Homo sapiens) (UniProt P53778). Nature of the experiment: Residual activity of SAPK3/p38gamma relative to control.
Experiment [21] concerns the target Rho-associated protein kinase 2 (Homo sapiens) (UniProt O75116). Nature of the experiment: Inhibition of ROCK2 at 10 uM relative to control; values are per cent of control.
In the next experiment the test system is Jurkat. Nature of the experiment: Inhibition of cell viability in Jurkat T cells after 24 hrs by MTT method. Type of experiment: functional, cell-based. The settings on record: Homo sapiens. The gist of the method:
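Human Jurkat T-leukemia cells, grown in RPMI-1640 with 10% FCS, were resuspended at 10⁶ cells/mL in medium with 1% FCS. They were exposed to increasing compound concentrations for 24 h at 37 °C. Controls received DMSO (0.5% v/v), set as 100% viability. Viability was read by MTT. Values are means ± SEM of three separate experiments; DC50 was taken as the concentration halving viability.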
(In general: Tetrazolium dyes change colour on reduction, which living cells bring about.)

In experiment [22] the target is Protein kinase C alpha type (Homo sapiens) (UniProt P17252). Nature of the experiment: Inhibition of PKCalpha at 10 uM relative to control; values are per cent of control.
Experiment [23] deals with Serine/threonine-protein kinase Chk1 (Homo sapiens) (UniProt O14757). Nature of the experiment: Inhibition of at CHK1 at 10 uM relative to control; values are per cent of control.
In experiment [24] the target is Ribosomal protein S6 kinase beta-1 (Homo sapiens) (UniProt P23443). Nature of the experiment: Residual activity of S6K1 at 10 uM relative to control.
Sequence of Ribosomal protein S6 kinase beta-1 (Homo sapiens) (P23443 whole entry, looked up): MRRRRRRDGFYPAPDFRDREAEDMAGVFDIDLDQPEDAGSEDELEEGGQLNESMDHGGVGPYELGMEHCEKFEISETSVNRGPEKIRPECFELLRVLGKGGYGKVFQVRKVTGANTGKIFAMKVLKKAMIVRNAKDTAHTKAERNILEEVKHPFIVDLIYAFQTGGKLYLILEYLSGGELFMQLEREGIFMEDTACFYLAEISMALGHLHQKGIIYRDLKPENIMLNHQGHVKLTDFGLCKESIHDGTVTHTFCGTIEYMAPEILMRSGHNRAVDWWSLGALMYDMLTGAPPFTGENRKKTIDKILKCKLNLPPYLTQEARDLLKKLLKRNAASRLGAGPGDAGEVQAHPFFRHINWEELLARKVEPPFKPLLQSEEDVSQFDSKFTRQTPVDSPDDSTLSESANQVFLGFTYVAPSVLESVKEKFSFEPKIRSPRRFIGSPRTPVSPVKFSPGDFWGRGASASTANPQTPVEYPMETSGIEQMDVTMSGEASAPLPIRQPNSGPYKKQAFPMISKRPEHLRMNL
Experiment [25] has as its target Tyrosine-protein kinase Lyn (Homo sapiens) (UniProt P07948). Nature of the experiment: Residual activity of Lyn at 10 uM relative to control.
Experiment [26] addresses Tyrosine-protein kinase CSK (Homo sapiens) (UniProt P41240). Nature of the experiment: Inhibition of CSK at 10 uM relative to control. The method, boiled down: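 Kinase selectivity panel: activity of each kinase measured with inhibitor at 10 μM. Residual activity is expressed as a percentage of a control run without inhibitor. Assays were linear with respect to time and enzyme concentration. Lyn, c-Fgr and Syk were purified from rat spleen. Golgi CK came from rat lactating mammary gland.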

Experiment [27] concerns the target cAMP-dependent protein kinase (PKA) (Homo sapiens) (UniProt P22694+P17612+P22612). Nature of the experiment: Inhibition of PKA at 10 uM relative to control; values are per cent of control.
The target of experiment [28] is MAP kinase-activated protein kinase 5 (Homo sapiens) (UniProt Q8IW41). Nature of the experiment: Residual activity of PRAK at 10 uM relative to control.

Each structure is given as a SMILES string. A value given as a limit tells only on which side of the number the result lay.

Sequence of Casein kinase II (P67870 whole entry): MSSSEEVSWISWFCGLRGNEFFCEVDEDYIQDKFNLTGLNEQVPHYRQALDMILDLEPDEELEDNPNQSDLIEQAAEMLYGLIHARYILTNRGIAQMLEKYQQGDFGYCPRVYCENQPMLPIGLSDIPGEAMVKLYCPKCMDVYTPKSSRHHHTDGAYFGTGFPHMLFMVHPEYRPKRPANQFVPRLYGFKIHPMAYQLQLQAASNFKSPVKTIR
Sequence of Casein kinase II (P68400 whole entry): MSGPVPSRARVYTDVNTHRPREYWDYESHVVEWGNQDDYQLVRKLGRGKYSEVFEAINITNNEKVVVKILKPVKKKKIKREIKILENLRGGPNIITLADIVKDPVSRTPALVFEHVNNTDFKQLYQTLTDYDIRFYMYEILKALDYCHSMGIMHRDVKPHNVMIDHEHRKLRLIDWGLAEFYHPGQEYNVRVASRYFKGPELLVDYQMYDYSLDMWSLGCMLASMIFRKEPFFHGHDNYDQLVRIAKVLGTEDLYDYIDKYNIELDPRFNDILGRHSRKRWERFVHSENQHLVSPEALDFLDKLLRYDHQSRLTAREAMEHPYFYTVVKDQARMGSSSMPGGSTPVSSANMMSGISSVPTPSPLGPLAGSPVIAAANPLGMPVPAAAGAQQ
Sequence of Casein kinase II (P19784 whole entry): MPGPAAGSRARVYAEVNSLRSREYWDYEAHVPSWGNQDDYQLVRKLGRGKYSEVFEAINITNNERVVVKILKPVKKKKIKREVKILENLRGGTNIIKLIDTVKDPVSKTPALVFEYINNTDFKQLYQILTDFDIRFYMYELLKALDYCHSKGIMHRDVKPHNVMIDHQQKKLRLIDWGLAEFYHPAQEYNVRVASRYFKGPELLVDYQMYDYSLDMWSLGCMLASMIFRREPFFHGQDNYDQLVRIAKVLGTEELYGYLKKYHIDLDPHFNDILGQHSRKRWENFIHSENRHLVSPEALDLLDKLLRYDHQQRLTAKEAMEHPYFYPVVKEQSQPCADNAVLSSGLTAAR
Sequence of Ribosomal protein S6 kinase alpha-1 (Q15418 whole entry): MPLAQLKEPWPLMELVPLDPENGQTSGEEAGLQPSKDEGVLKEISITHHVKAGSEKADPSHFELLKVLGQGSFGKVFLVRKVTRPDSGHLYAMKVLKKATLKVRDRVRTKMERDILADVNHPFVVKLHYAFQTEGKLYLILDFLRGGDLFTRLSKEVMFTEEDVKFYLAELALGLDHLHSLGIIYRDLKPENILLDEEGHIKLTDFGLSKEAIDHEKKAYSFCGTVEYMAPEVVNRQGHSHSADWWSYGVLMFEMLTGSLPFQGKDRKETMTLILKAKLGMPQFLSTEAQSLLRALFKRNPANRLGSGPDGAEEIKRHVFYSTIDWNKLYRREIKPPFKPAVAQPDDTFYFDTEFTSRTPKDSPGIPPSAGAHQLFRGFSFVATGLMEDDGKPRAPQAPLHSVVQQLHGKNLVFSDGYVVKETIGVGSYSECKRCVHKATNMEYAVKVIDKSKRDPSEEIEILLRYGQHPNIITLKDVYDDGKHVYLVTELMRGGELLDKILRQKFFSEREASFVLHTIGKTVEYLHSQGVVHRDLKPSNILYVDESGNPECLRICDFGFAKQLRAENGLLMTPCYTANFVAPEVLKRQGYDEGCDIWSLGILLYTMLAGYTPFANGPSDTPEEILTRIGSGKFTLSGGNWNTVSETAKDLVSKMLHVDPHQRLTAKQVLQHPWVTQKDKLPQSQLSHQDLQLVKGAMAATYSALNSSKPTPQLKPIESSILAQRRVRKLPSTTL
Sequence of Serine/threonine-protein kinase Sgk1 (Homo sapiens) (O00141 whole entry): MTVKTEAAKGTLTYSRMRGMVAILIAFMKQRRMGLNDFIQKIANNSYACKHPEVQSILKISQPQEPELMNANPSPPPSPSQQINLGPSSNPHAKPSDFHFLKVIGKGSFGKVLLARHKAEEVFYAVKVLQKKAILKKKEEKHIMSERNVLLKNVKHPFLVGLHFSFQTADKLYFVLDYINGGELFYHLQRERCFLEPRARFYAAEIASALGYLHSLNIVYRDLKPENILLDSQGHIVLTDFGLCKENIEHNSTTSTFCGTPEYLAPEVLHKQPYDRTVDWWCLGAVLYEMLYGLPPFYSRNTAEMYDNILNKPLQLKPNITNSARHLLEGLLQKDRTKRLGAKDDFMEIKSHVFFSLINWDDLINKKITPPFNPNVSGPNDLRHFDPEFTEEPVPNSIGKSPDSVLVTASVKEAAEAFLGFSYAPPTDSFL
Sequence of Mitogen-activated protein kinase 14 (Homo sapiens) (Q16539 whole entry): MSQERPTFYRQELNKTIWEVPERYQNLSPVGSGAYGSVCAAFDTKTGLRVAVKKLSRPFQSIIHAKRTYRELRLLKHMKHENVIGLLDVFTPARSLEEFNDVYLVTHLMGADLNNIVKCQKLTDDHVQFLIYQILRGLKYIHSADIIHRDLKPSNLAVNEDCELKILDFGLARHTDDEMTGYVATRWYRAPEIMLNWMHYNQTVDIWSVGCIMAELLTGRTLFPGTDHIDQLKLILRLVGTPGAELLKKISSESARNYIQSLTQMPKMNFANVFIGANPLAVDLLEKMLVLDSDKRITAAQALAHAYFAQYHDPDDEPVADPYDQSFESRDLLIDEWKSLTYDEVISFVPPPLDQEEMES
Sequence of Tyrosine-protein kinase CSK (Homo sapiens) (P41240 2-450 limits assumed): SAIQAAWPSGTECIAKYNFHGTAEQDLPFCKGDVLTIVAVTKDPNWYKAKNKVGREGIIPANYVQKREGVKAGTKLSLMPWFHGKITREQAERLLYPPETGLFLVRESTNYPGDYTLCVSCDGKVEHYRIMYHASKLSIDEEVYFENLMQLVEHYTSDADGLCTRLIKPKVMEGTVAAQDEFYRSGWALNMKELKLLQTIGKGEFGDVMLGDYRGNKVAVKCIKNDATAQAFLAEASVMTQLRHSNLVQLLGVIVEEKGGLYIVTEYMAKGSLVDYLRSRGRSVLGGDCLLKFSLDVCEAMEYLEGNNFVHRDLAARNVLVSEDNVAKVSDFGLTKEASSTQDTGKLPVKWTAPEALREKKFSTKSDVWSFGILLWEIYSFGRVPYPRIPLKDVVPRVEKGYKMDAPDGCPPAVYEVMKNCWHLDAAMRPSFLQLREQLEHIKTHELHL

For orientation: IC50 means the midpoint of a concentration-inhibition curve. By Ki is commonly meant the dissociation constant of the complex between target and ligand, obtained from inhibition or displacement. On Casein kinase II, `CN(C)c1nc2c(Br)c(Br)c(Br)c(Br)c2n1C` gave an IC50 of 130 nM and a Ki of 200 nM.

In the case of `CSc1nc2c(Br)c(Br)c(Br)c(Br)c2n1C`, at Casein kinase II, the IC50 is 600 nM and the affinity corresponds to a Ki of 360 nM.

On Casein kinase II, `OCCNc1nc2c(Br)c(Br)c(Br)c(Br)c2[nH]1` had an IC50 of 270 nM and a Ki of 130 nM.

With `NC(=O)Cn1c(Br)nc2c(Br)c(Br)c(Br)c(Br)c21`, at Casein kinase II, half-maximal inhibition (IC50) required 1570 nM and the Ki is 1900 nM.

At Casein kinase II, `OCC(O)CSc1nc2c(Br)c(Br)c(Br)c(Br)c2[nH]1` (centres undefined) registered an IC50 of 150 nM and a Ki of 140 nM.

Consider `CN(C)CCNc1nc2c(Br)c(Br)c(Br)c(Br)c2[nH]1`, for which, on Casein kinase II, half-maximal inhibition (IC50) was put at 250 nM and affinity was put at a Ki of 160 nM.

On Casein kinase II, `O=c1[nH]c2c(Br)c(Br)c(Br)c(Br)c2[nH]1` gave an IC50 of 360 nM and a Ki of 150 nM.

At Casein kinase II, `CC(O)CNc1nc2c(Br)c(Br)c(Br)c(Br)c2[nH]1` (centres undefined) registered an IC50 of 280 nM and a Ki of 140 nM.

As to `Cn1c(=O)[nH]c2c(Br)c(Br)c(Br)c(Br)c21`, on Casein kinase II, the IC50 was found to be 390 nM and the Ki turned out to be 200 nM.

On Casein kinase II, `Brc1nc2c(Br)c(Br)c(Br)c(Br)c2[nH]1` displayed an IC50 of 740 nM and a Ki of 230 nM.

As for `CNc1nc2c(Br)c(Br)c(Br)c(Br)c2[nH]1`, at Casein kinase II, the IC50 stood at 210 nM and the Ki was 90 nM.

The compound `CCOc1nc2c(Br)c(Br)c(Br)c(Br)c2n1C` had a 50% inhibitory concentration (IC50) on Casein kinase II greater than 40000 nM.

At Casein kinase II, `C=CCn1c(Br)nc2c(Br)c(Br)c(Br)c(Br)c21` gave an IC50 of 880 nM and a Ki of 630 nM.

One may read the inhibition as the relative decrease from the control value, in per cent. As to `Brc1c(Br)c(Br)c2[nH]nnc2c1Br` [TETRABROMOBENZOTRIAZOLE], the residual activity amounted to 96% in experiment [1]; 97% in experiment [2]; 90% in experiment [3]; 49% in the experiment filed under Homo sapiens [4]; 64% in [5]; 111% in [6]. For the same compound, the residual activity came out at 97% in [7]; 99% in experiment [8]; 103% in [9]; 111% in experiment [10]; 91% in experiment [11]; 93% in [12]. Also, the residual activity was determined as 102% in experiment [13]; 108% in experiment [14]; 107% in [15]; 117% in the experiment listed under Homo sapiens [16]; 91% in experiment [17]; 94% in experiment [18]. For the same compound, the residual activity came out at 22% in experiment [19]; 89% in [20]; 91% in [21]; 102% in [22]; 101% in experiment [23]; 89% in experiment [24]. For the same compound, the residual activity in experiment [25] stood at 99%; in experiment [27], 90%; in [28], 87%. In the experiment with Jurkat, this compound displayed a DC50 of 17000 nM. For the same compound, the inhibition in experiment [26] is 101%.

At Casein kinase II, `CC(C)Oc1nc2c(Br)c(Br)c(Br)c(Br)c2n1C` yielded an IC50 of 20400 nM.

At Casein kinase II, `CC(C)Nc1nc2c(Br)c(Br)c(Br)c(Br)c2n1C` had an IC50 of 180 nM and a Ki of 190 nM.

On Casein kinase II, `O=C(O)CSc1nc2c(Br)c(Br)c(Br)c(Br)c2[nH]1` showed an IC50 of 250 nM and a Ki of 180 nM.

At Casein kinase II, `Cn1c(Br)nc2c(Br)c(Br)c(Br)c(Br)c21` returned an IC50 of 430 nM and a Ki of 540 nM.

Regarding `Nc1nc2c(Br)c(Br)c(Br)c(Br)c2[nH]1`, on Casein kinase II, half-maximal inhibition (IC50) was put at 300 nM and the Ki came to 90 nM.

On Casein kinase II, `CC(C)Nc1nc2c(Br)c(Br)c(Br)c(Br)c2[nH]1` registered an IC50 of 160 nM and a Ki of 60 nM.

Regarding `CCOC(=O)CSc1nc2c(Br)c(Br)c(Br)c(Br)c2[nH]1`, half-maximal inhibition against Casein kinase II (IC50) was put at 1550 nM.

`O=[N+]([O-])c1ccc(CSc2nc3c(Br)c(Br)c(Br)c(Br)c3[nH]2)cc1` registered an IC50 against Casein kinase II of 3480 nM.

At Casein kinase II, `CSc1nc2c(Br)c(Br)c(Br)c(Br)c2[nH]1` returned an IC50 of 250 nM and a Ki of 70 nM.

Source of the values: ChEMBL document CHEMBL1149250, “Optimization of protein kinase CK2 inhibitors derived from 4,5,6,7-tetrabromobenzimidazole” (J Med Chem, 2004).
